# PfM18AAP inh-1 – PfM18AAP enzyme inhibition | recombinant PfM18AAP, H-Glu-NHMec fluorogenic cleavage | inhibition, % at 7.35 µM | actives 1.2% (n = 290,000) | AID 1822;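 active means inhibition above the campaign mean inhibition over all tested compounds plus 3 SD, cut at about 28% in these data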;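 further: 0% = plate median of test compound wells and 100% = 2 mM ZnCl2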
# RanGTP-Imp inh – inhibitors of RanGTP-importin-beta interaction, primary screen, biochemical, FRET, CFP-Ran, YFP-importin-beta, homogeneous; cell-free CFP-Ran/YFP-importin-beta FRET ratio; actives 1.1% (n = 300,000); AID 2216; inhibition, % (concentration not given with the values);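 active means more than half of the replicate wells show a fall in the fluorescence ratio signal beyond about 16%, limit read from the data, passing the limit was not always enough; inconclusive means exactly half of the replicate wells pass the set limit; inactive means fewer than half of replicates pass the limit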;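 further: 0% = DMSO wells and 100% = Ran loaded with GDP instead of GTP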
# Runt-SMMHC FRET – inhibitors of human RUNX1 Runt domain binding to CBFb-SMMHC | Cerulean-Runt/Venus-CBFb-SMMHC FRET ratio 530/480, 1 h | actives 0.74% (n = 220,000) | Q01196+Q13951 | inhibition, % at 20 µM;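 active means mean inhibition across duplicate retests at 20 µM reaching about 50%, limit read from the data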;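 further: 0% = DMSO wells and 100% = wells with excess untagged CBFb-SMMHC; inhibitors lower the FRET ratio by blocking Runt binding to CBFb-SMMHC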
# RBBP9 inhibitor – inhibitors of human serine hydrolase RBBP9 | recombinant RBBP9, FP-Rh probe fluorescence polarization | inhibition, % at 7.94 µM | actives 0.2% (n = 220,000);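 active means inhibition above the campaign mean of all tested compounds plus 3 SD, cut at about 14% in these data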;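 further: plate controls were DMSO wells with RBBP9 for no effect and wells lacking RBBP9 protein for full effect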
# Target sequence (O75884 whole entry, looked up): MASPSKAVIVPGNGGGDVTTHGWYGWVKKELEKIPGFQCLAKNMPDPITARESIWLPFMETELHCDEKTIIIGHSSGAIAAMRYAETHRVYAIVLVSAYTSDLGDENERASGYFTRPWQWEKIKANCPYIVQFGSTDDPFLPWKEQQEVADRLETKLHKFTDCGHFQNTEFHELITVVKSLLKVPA
#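 System: RBBP9 protein | Quantity: 2.5 µM RBBP9 dispensing solution, before mixing | Reagent: FP-Rh probe, 375 nM dispensing solution | Timing: Enzyme-compound preincubation 30 min, then probe labeling 45 min, 25 °C | Measured by: Fluorescence polarization | Read-out: % inhibition | Replication: One well per compound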
# Hck Nef HTS – inhibitors of human Hck kinase activated by Nef; inhibition, % at 20 µM; actives 0.68% (n = 220,000); Recombinant Hck-YEEI plus Nef, Z-Lyte FRET kinase assay; AID 463187;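 active means Hck-Nef kinase inhibition above about 50%, limit read from the data; inactive means inhibition below that limit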;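 further: 0% = DMSO with Hck plus Nef and 100% = Hck alone without Nef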
# Target sequence (P08631 whole entry, looked up): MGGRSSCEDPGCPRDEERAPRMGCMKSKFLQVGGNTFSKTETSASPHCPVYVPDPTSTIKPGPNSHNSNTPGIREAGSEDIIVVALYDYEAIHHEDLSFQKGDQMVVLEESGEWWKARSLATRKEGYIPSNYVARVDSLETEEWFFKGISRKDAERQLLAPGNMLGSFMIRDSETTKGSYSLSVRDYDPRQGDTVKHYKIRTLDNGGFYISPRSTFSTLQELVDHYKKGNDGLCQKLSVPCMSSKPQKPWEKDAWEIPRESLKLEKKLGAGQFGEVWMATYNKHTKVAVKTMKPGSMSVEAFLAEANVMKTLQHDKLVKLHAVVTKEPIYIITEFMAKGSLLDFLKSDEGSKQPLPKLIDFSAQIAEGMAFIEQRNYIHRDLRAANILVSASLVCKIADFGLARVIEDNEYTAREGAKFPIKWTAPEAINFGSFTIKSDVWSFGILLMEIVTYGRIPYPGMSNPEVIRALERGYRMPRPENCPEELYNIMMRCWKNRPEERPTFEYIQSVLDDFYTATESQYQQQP
# Runt-CBFb FRET – inhibitors of human RUNX1 Runt domain binding to CBFb; AID 1496; actives 0.46% (n = 220,000); Cerulean-Runt/Venus-CBFb FRET ratio 530/480, 1 h; inhibition, % at 20 µM;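 active means inhibition over about 50% at 20 µM in the single-dose screen, limit read from the data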;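 further: 0% = DMSO wells and 100% = excess unlabeled CBFb competitor control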
#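 Doses: 20 µM compound in 1% DMSO | Material: Cerulean-labeled Runt domain protein | Amount: Each fluorescent fusion protein 100 nM | Schedule: Two 1 h room-temperature incubations shielded from light | Measured by: FRET fluorescence | Evaluation: Loss of energy transfer signal | Controls: Unlabeled CBFb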
# PfM18AAP inh-2 – PfM18AAP inhibition, confirmation. recombinant PfM18AAP, H-Glu-NHMec fluorogenic cleavage. inhibition, % at 7.35 µM. AID 2170. actives 28% (n = 2,400). shares compounds with PfM18AAP inh-1;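 active means mean inhibition over replicate wells above the hit cutoff set for the earlier primary screen, cut at about 29% in these data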;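 further: 0% = median of test compound wells and 100% = 2 mM ZnCl2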
# CTSL1 confirm – Cathepsin L (human) inhibition, confirmation; inhibition, % at 5.96 µM; purified cathepsin L1, Z-Leu-Arg-MCA fluorescence; 2,400 tested, under 10 active; shares compounds with PfM18AAP inh-1;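 active means average inhibition across replicates above the hit cutoff set in the earlier primary screen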;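 further: 0% = median of test compound wells and 100% = Z-Phe-Ala-diazomethylketone 1 µM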
# An asterisk follows results filed as active; ? = inconclusive; / = no result shown. Most compounds without a hit are left out; they make up all but 2.9% or so of the library.
SMILES,PfM18AAP inh-1,RanGTP-Imp inh,Runt-SMMHC FRET,RBBP9 inhibitor,Hck Nef HTS,Runt-CBFb FRET,PfM18AAP inh-2,CTSL1 confirm
O=C(CSc1ncn[nH]1)Nc1nnc(-c2ccccc2)s1,64*,-4,-2,-1,4,2,66*,2
Cc1ccc(C(=O)OCN2C(=O)c3ccccc3C2=O)cc1S(=O)(=O)N1CCOCC1,/,4,/,/,/,/,/,/
c1cc(SSc2ccncc2)ccn1,62*,1,/,/,/,/,50*,-1
CN(C(=O)c1ccc2c(=O)n3c(nc2c1)CCCCC3)c1cccc(Cl)c1,-2,0,/,/,/,/,/,/
Cc1cc(C)nc(SC(C(=O)O)c2ccccc2)n1 (stereo unspecified),4,3,3,2,1,0,/,/
COC(=O)c1cc(O)c(O)c(O)c1,32*,5,21,1,0,40,-5,10
CCNC(=S)NNC(=O)c1ccc(OC)cc1,33*,8,-1,-5,14,2,10,0
C=CCn1c(CCSCc2ccc(OC)c(C)c2)n[nH]c1=S,14,-1,6,-4,18,1,/,/
Cc1cccc(CCN(CC(=O)NCc2ccc(F)cc2)C(=O)c2csnn2)c1,-2,0,/,/,/,/,/,/
CC/C(CC(=O)C(F)(F)F)=N\NC(=O)/C(C#N)=C/N(C)C,43*,-2,-5,1,-1,0,-54,8
O=C(Nc1cccc(O)c1)c1cccc(C(=O)Nc2cccc(O)c2)c1,0,-1,/,/,/,/,/,/
COCCCNC(=S)NNC(=O)c1ccc2c(c1)OCO2,35*,5,1,-6,1,0,14,-1
COc1ncnc(OC)c1S(=O)(=O)Nc1ccc(C(F)(F)F)cc1,-1,-2,/,/,/,/,/,/
CC(=O)Nc1ccc(S(=O)(=O)NNc2ccc([N+](=O)[O-])cc2)cc1,46*,1,/,/,/,/,-13,2
COc1cccc2cc(C(=O)N(Cc3ccccc3)CC3CCCO3)c(=O)oc12 (stereo unspecified),35*,0,-4,2,-7,1,-29,-1
COc1ccc(Cl)cc1N(CC(=O)N1CCCC1)S(C)(=O)=O,3,0,/,/,/,/,/,/
CC(/C=N/n1cnnc1)=C\c1ccco1,55*,5,-1,-3,-6,-1,-7,2
CC1(C)Cc2c(sc3[nH]c(=S)n(Cc4ccco4)c(=O)c23)CO1,5,1,17,-13,2,18,/,/
CCCCCCn1c(SCC(=O)OC)nc2c1c(=O)[nH]c(=O)n2C,48*,2,10,-1,12,30,23,-5
COC(=O)CN(n1cnnc1)S(=O)(=O)c1ccccc1Cl,87*,-4,-1,-2,-1,2,77*,-5
CCc1nnc(NC(=O)CSc2nnc(CNC(=O)c3cc(OC)c(OC)c(OC)c3)o2)s1,41*,-1,0,1,18,5,-46,-1
Cc1nc2ccccc2nc1SCC(=O)c1ccccc1,7,?,-5,-9,-1,1,/,/
S=c1nc[nH]c2c1ncn2C1CCCC1,21,-1,3,-5,6,33,-30,-3
COc1ccc(NC(=S)Nn2cnnc2)cc1OC,79*,0,-2,2,11,26,76*,0
O=C(NCCN1CCOCC1)c1cc(Cl)ccc1Cl,-3,0,/,/,/,/,/,/
SMILES,PfM18AAP inh-1,RanGTP-Imp inh,Runt-SMMHC FRET,RBBP9 inhibitor,Hck Nef HTS,Runt-CBFb FRET,PfM18AAP inh-2,CTSL1 confirm
NNc1nc2c(-c3cccc(C(F)(F)F)c3)nnn2c2ccccc12,35*,0,/,/,/,/,-106,-6
CCOc1ccccc1NC(=S)Nn1cnnc1,74*,-2,/,/,/,/,56*,5
O=C(O)c1cccc(NS(=O)(=O)c2ccc3c(c2)C(=O)c2ccccc2C3=O)c1,0,1,-1,2,1,3,/,/
CC(C)(C)c1ccc(OCc2ccc(C(=O)N/N=C/c3ccc(O)c(O)c3)cc2)cc1,36*,1,-14,-8,2,-7,-5,-6
Cc1ccc(S(=O)(=O)Nc2nc(C)cc(NN)n2)cc1,40*,3,-1,-7,24,2,29*,-1
COc1ccc(/C=N/Nc2nc(-c3cccnc3)nc3ccccc23)cc1OC,9,3,-7,1,18,2,/,/
CCOC(=O)c1[nH]c2ccc(F)cc2c1NC(=O)c1ccccc1C(=O)O,33*,-4,/,/,/,/,-34,3
C=CCc1c(C)nc(C)nc1N/N=C/c1ccccc1O,49*,6,-23,-4,0,0,-36,3
COc1cccc(NC(=O)CSc2nnc3ccc(-c4ccncc4)nn23)c1,/,-2,/,/,/,/,/,/
CCn1nc(NS(=O)(=O)c2ccc(NC(C)=O)cc2)c2cc3cc(C)ccc3nc21,-3,7,/,/,/,/,/,/
CCOC(=O)c1ccccc1NC(=O)COC(=O)CCC(=O)c1ccccc1,-4,-3,/,/,/,/,/,/
COc1ccc(NS(=O)(=O)c2nnc(NC(=O)c3ccccc3F)s2)cc1,-2,1,/,/,/,/,/,/
CC(=O)NNC(=S)NC(=O)c1cccc([N+](=O)[O-])c1,47*,3,6,-13,3,34,27,-1
CC(C)(C)c1ccc(S(=O)(=O)O/N=C2/CCCCC2c2ccc([N+](=O)[O-])cc2[N+](=O)[O-])cc1 (stereo unspecified),38*,0,16,-5,3,28,-28,2
Oc1ccc(/C=N/Nc2ccnc3cc(Cl)ccc23)c(O)c1O,49*,-13,/,/,/,/,-61,7
Fc1ccc(CNc2ccc(CNc3ncn[nH]3)cc2)cc1,32*,/,2,-4,3,0,-26,-1
CC(=O)c1cccc(N2C(=NC(=O)C3CCCCC3)SC3CS(=O)(=O)CC32)c1 (stereo unspecified),0,-3,/,/,/,/,/,/
CCOc1ccc(N2CC(C(=O)Nc3nnc(Cc4ccc(OC)cc4)s3)CC2=O)cc1 (stereo unspecified),4,1,/,/,/,/,/,/
COc1cc(Cl)ccc1NC(=S)N(CCCN1CCOCC1)Cc1cn(C)c2ccccc12,32*,1,30,-4,10,43,-1,3
O=C(CN1CCN(C(=O)C2CCCO2)CC1)Nc1ccc(Cl)c(Cl)c1 (stereo unspecified),1,/,/,/,/,/,/,/
NC(=O)N/N=C/c1c(O)ccc2oc3c(c12)CCCC3,26,1,-4,-6,45,2,/,/

# Screening data (PubChem BioAssay)
